Test results taken from publication PMC3072167 (Bioorganic & medicinal chemistry letters, 2011).
“Also recorded” adds a separate entry of the source.

Legend:
[1] = molecular target: chymotrypsin-like (ChT-L) activities of the 20S proteasome (Homo sapiens, UniProt P28074); experiment: Inhibition of chymotrypsin-like; format: biochemical; conditions: qualitative statements in text
[2] = molecular target: chymotrypsin-like activity of the proteasome (Homo sapiens, UniProt P28074); experiment: Enzyme kinetic study; format: biochemical
In short: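 The 20S proteasome chymotrypsin-like activity was measured across a range of Suc-Leu-Leu-Val-Tyr-AMC concentrations, with or without 2 μM or 4 μM test compound. Cleaved substrate was read as fluorescence units, and reaction rates were plotted as Lineweaver-Burk plots to derive Km and Vmax. Each point is the average of two independent experiments.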

HeLa Ub^G76V-GFP cells = experiment: Cell based proteasome assay: accumulation of UbG76V-GFP; conditions: 7.5 uM for 24 hours; fluorescence microscope
In short: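 HeLa cells stably expressing UbG76V-GFP, seeded at 10,000 cells per well in growth medium, were cultured with test compound (7.5 uM) for 24 hours. Intracellular UbG76V-GFP accumulation was recorded as green fluorescence by fluorescence microscopy.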

Compound	Inhibition of the chymotrypsin-like activity of the 20S proteasome, in words [1]	also measured
CCOC(=O)CC[C@@H](C)[C@H]1CC[C@H]2[C@@H]3CC[C@@H]4C[C@H](O)CC[C@]4(C)[C@H]3CC[C@]12C [Compound 2]	loss of inhibitory activity	
CC1(C)C=C2[C@H]3CC[C@@H]4[C@@]5(C)CCC(=O)C(C)(C)[C@@H]5CC[C@@]4(C)[C@]3(C)CC[C@@]2(C(=O)O)CC1 [moronic acid, reference compound]	only LA inhibited	
CCOC(=O)CC[C@@H](C)[C@H]1CC[C@H]2[C@@H]3CC[C@@H]4C[C@H](OC(=O)CCCCCC(=O)O)CC[C@]4(C)[C@H]3CC[C@]12C [Compound 17]	loss of inhibitory activity	
C[C@H](CCC(=O)O)[C@H]1CC[C@H]2[C@@H]3CC[C@@H]4C[C@H](OC(=O)CCCCCC(=O)O)CC[C@]4(C)[C@H]3CC[C@]12C [Compound 8]	did not inhibit	
C[C@H](CCC(=O)O)[C@H]1CC[C@H]2[C@@H]3CC[C@@H]4C[C@H](OC(=O)CC5(CC(=O)O)CCCC5)CC[C@]4(C)[C@H]3CC[C@]12C [Compound 10]		Mode of proteasome inhibition ([2]; Lineweaver-Burk plot, 2 μM and 4 μM compound, substrate Suc-Leu-Leu-Val-Tyr-AMC): noncompetitive inhibitor; Effect on Michaelis-Menten constant (Km) of the substrate ([2]; compound at 2 μM and 4 μM): without affecting; Effect on maximum reaction rate (Vmax) of the proteasomal activity ([2]; compound at 2 μM and 4 μM): reduced; Accumulation of Ub^G76V-GFP (green fluorescence) in cells (HeLa Ub^G76V-GFP cells): resulted in accumulation of Ub^G76V-GFP; also recorded: inhibited the proteasome
COC(=O)CC[C@@H](C)[C@H]1CC[C@H]2[C@@H]3CC[C@@H]4C[C@H](O)CC[C@]4(C)[C@H]3CC[C@]12C [Compound 1]	loss of inhibitory activity	
COC(=O)CC[C@@H](C)[C@H]1CC[C@H]2[C@@H]3CC[C@@H]4C[C@H](OC(=O)Cc5cccc(CC(=O)O)c5)CC[C@]4(C)[C@H]3CC[C@]12C [Compound 15]	lost the inhibitory activity; also recorded: loss of inhibitory activity	
C[C@H]1[C@H](C)CC[C@]2(C(=O)O)CC[C@]3(C)C(=CC[C@@H]4[C@@]5(C)CC[C@H](O)C(C)(C)[C@@H]5CC[C@]43C)[C@H]12 [ursolic acid, reference compound]	only LA inhibited	
COC(=O)CC[C@@H](C)[C@H]1CC[C@H]2[C@@H]3CC[C@@H]4C[C@H](OC(=O)CCCCCC(=O)O)CC[C@]4(C)[C@H]3CC[C@]12C [Compound 16]	loss of inhibitory activity	
